Experimental data published in ChEMBL document CHEMBL2010800, “Methoxychalcone inhibitors of androgen receptor translocation and function” (Bioorg Med Chem Lett, 2012).
Activity calls are given as the source filed them. No cut-off for these calls is given here.

Legend:
[1] = target: T1, Androgen receptor (Homo sapiens) (UniProt P10275); assay: Antagonist activity at androgen receptor in human LNCAP cells assessed as decrease in prostate specific antigen mRNA level at 2.5 uM after 20 hrs by real time RT-PCR analysis; type: functional, cell-based
T1 sequence (whole entry): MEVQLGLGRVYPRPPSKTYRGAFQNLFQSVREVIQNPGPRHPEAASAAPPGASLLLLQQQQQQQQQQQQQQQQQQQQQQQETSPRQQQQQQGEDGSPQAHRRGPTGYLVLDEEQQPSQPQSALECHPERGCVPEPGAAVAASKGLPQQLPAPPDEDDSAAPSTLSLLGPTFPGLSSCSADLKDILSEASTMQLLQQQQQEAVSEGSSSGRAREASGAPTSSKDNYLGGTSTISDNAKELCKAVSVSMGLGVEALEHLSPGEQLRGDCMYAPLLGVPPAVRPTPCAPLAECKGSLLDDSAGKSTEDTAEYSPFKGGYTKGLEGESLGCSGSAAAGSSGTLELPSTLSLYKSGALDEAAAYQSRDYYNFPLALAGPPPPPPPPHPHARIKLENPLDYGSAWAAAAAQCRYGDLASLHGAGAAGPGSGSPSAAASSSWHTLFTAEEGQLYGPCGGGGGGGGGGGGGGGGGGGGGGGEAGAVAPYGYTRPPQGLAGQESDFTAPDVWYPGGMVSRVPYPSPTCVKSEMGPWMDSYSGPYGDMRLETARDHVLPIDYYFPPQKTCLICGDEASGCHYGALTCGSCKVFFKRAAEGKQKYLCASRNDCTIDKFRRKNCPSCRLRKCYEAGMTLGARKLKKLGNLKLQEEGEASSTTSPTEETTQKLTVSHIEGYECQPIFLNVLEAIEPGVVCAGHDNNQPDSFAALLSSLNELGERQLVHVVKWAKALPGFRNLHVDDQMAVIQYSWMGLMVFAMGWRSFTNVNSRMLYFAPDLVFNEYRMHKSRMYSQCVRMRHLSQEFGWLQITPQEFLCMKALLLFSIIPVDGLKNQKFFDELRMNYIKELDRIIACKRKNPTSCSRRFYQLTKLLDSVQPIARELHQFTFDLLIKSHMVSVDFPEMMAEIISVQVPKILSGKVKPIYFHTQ
Summary of the method: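 LNCaP prostate cancer cells (AR carries T877A ligand-binding-domain mutation) exposed to compound at 2.5 μM for 20 hr; PSA mRNA quantified by real-time RT-PCR and expressed relative to DMSO-treated control cells set to 1; mean values, n = 3.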

[2] = target: T1, Androgen receptor (Homo sapiens); assay: Antagonist activity at androgen receptor in human LNCAP cells assessed as inhibition of R1881-induced prostate specific antigen mRNA expression after 20 hrs by real time RT-PCR analysis relative to control; type: functional, cell-based
Summary of the method: (§1)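 LNCaP cells were first kept 3 days in phenol red-free RPMI 1640 with 10% charcoal-stripped FBS and 1% antibiotic-antimycotic. They were then exposed for 20 hr to compound at 10, 5 or 1 μM together with 0.5 nM R1881. PSA and TMPRSS2 mRNA were quantified by real-time RT-PCR against DMSO-treated controls.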

[3] = target: T1, Androgen receptor (Homo sapiens); assay: Antagonist activity at androgen receptor in human LNCAP cells assessed as inhibition of R1881-induced transmembrane protease serine 2 mRNA expression after 20 hrs by real time RT-PCR analysis; type: functional, cell-based; summary of the method: as §1
[4] = target: T1, Androgen receptor (Homo sapiens); details: LNCaP, 10 uM
Androgen receptor [5] = target: T2, Androgen receptor (Homo sapiens, UniProt P10275); assay: Antagonist activity at androgen receptor in human LNCAP cells assessed as decrease in prostate specific antigen mRNA level after 20 hrs by real time RT-PCR analysis
T2 sequence (P10275 whole entry): T1 sequence (whole entry)

Androgen receptor [6] = target: T2, Androgen receptor; assay: Antagonist activity at androgen receptor in human LNCAP cells assessed as decrease in transmembrane protease serine 2 mRNA level after 20 hrs by real time RT-PCR analysis
[7] = target: T1, Androgen receptor (Homo sapiens); details: LNCaP, 10 uM; remark: listed apart in the source
[8] = target: T1, Androgen receptor (Homo sapiens); details: LNCaP, 10 uM; remark: listed apart in the source
[9] = target: T1, Androgen receptor (Homo sapiens); details: LNCaP, 10 uM; remark: listed apart in the source
[10] = target: T1, Androgen receptor (Homo sapiens); details: LNCaP, 10 uM; remark: listed apart in the source
LNCaP = assay: Cytotoxicity against human LNCAP cells after 3 days; type: functional, cell-based; details: 72 h
[11] = target: T1, Androgen receptor (Homo sapiens); assay: Agonist activity at androgen receptor in human LNCAP cells assessed as potentiation of R1881-induced prostate specific antigen mRNA expression at 1 uM after 20 hrs by real time RT-PCR analysis; type: functional, cell-based; summary of the method: as §1
[12] = target: T1, Androgen receptor (Homo sapiens); assay: Agonist activity at androgen receptor in human LNCAP cells assessed as potentiation of R1881-induced transmembrane protease serine 2 mRNA expression at 1 uM after 20 hrs by real time RT-PCR analysis; type: functional, cell-based; summary of the method: as §1

| SMILES | inhibition [1] [%] | inhibition [2] | inhibition [3] | also measured |
| --- | --- | --- | --- | --- |
| COc1cccc(OC)c1C(=O)/C=C/c1ccccc1C(F)(F)F | 87 | – | – | – |
| COc1cccc(OC)c1C(=O)/C=C/c1ccc([N+](=O)[O-])cc1[N+](=O)[O-] | 81 | – | – | – |
| COc1ccc(OC)c(C(=O)/C=C/c2ccc(C#N)cc2)c1 | 82 | – | – | – |
| COc1ccc(C(=O)/C=C/c2cccc(C(F)(F)F)c2)c(OC)c1OC | 81 | – | – | – |
| COc1cccc(OC)c1C(=O)/C=C/c1ccc([N+](=O)[O-])cc1 | 90 | – | – | – |
| COc1ccc(C(=O)/C=C/c2ccc([N+](=O)[O-])cc2)c(OC)c1OC | 84 | Dose-dependent effect | Dose-dependent effect | – |
| COc1ccccc1C(=O)/C=C/c1ccccc1[N+](=O)[O-] | 94 | Dose-dependent effect | Dose-dependent effect | inhibition [4]: Active; IC50 (Androgen receptor [5]): 600 nM; IC50 (Androgen receptor [6]): 750 nM; inhibition [7]: Dose-dependent effect; inhibition [8]: Active; inhibition [9]: 89%; inhibition [10]: 99%; IC50 (LNCaP): 3400 nM |
| COc1ccc(C(=O)/C=C/c2ccc(C#N)cc2)cc1OC | 85 | Dose-dependent effect | Dose-dependent effect | – |
| COc1ccccc1C(=O)/C=C/c1ccccc1C(F)(F)F | 94 | – | – | – |
| COc1ccc(C(=O)/C=C/c2cccc([N+](=O)[O-])c2)c(OC)c1OC | 84 | Dose-dependent effect | Dose-dependent effect | Activity [11]: Active; Activity [12]: Active |
| COc1ccc(C(=O)/C=C/c2ccc([N+](=O)[O-])cc2)cc1OC | – | Dose-dependent effect | Dose-dependent effect | – |
| COc1cccc(OC)c1C(=O)/C=C/c1cccc([N+](=O)[O-])c1 | 85 | – | – | – |
| COc1ccccc1C(=O)/C=C/c1ccccc1 | 63 | – | – | – |
